Measured values: paper PMC3418399 (Molecular microbiology, 2012)
Entries after “also recorded” stand apart in the source; their conditions may differ. Read-outs that look alike come from different tables or passages of the source. Non-standard residues stand in square brackets, D forms with d.

Columns and labels:
Cdr1p ATPase = Cdr1p ATPase (Candida albicans, UniProt P43071); test: CaCdr1p ATPase inhibition assay; assay type: biochemical
Pma1p ATPase = molecular target: T1, Pma1p ATPase (Saccharomyces cerevisiae, UniProt P05030); test: Pma1p ATPase assay; assay type: biochemical; settings: read-out: IC50 Pma1p ATPase; pH 7.0, 10 μM oligomycin
T1 sequence (P05030 1-918): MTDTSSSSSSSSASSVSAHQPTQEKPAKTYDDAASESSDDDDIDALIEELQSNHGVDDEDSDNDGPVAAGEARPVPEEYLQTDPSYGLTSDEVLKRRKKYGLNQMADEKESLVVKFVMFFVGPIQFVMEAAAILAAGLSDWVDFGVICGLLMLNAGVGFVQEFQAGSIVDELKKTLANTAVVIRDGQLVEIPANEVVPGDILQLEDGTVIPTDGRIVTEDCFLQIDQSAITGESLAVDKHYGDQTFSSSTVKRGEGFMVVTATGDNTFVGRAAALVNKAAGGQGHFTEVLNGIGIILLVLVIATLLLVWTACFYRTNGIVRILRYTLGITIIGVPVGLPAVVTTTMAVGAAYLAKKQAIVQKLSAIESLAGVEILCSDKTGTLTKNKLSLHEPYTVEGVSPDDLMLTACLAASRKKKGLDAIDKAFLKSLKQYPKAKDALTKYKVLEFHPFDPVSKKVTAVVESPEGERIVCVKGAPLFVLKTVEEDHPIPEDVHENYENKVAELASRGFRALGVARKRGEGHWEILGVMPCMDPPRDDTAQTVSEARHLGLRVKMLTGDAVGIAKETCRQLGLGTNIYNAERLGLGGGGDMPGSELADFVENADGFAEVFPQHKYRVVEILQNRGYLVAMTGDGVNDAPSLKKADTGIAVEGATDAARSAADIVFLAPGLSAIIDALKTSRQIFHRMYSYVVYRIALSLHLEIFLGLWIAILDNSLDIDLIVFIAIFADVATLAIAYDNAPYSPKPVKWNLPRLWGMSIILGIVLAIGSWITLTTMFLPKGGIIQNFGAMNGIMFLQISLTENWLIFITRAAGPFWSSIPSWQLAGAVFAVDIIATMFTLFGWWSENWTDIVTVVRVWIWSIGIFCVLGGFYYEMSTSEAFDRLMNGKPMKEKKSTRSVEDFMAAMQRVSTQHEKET

AD/pABC3 (Control) [1] = test: MIC, liquid microdilution; assay type: cell-based, Saccharomyces cerevisiae; settings: AD/pABC3, Control; RC21 and rhodamines; CSM pH 7.0, 30°C, 48 h
[2] = tested on: AD/CDR1 (Wild type CaCdr1p); test: MIC, liquid microdilution; assay type: cell-based, Saccharomyces cerevisiae; settings: AD/CDR1, Wild type; RC21 and rhodamines; CSM pH 7.0, 30°C, 48 h
EL1/TM2 (CaCdr1p G547R) = test: MIC, liquid microdilution; assay type: cell-based, Saccharomyces cerevisiae; settings: EL1/TM2, G547R; RC21 and rhodamines; CSM pH 7.0, 30°C, 48 h
EL3 (CaCdr1p Q714K) = test: MIC, liquid microdilution; assay type: cell-based, Saccharomyces cerevisiae; settings: EL3, Q714K; RC21 and rhodamines; CSM pH 7.0, 30°C, 48 h
EL4-1 (CaCdr1p Q1226K) = test: MIC, liquid microdilution; assay type: cell-based, Saccharomyces cerevisiae; settings: EL4-1, Q1226K; RC21 and rhodamines; CSM pH 7.0, 30°C, 48 h
EL4-2 (CaCdr1p Q1226R) = test: MIC, liquid microdilution; assay type: cell-based, Saccharomyces cerevisiae; settings: EL4-2, Q1226R; RC21 and rhodamines; CSM pH 7.0, 30°C, 48 h
EL6 (CaCdr1p Q1445R) = test: MIC, liquid microdilution; assay type: cell-based, Saccharomyces cerevisiae; settings: EL6, Q1445R; RC21 and rhodamines; CSM pH 7.0, 30°C, 48 h
TM5 (CaCdr1p V674F) = test: MIC, liquid microdilution; assay type: cell-based, Saccharomyces cerevisiae; settings: TM5, V674F; RC21 and rhodamines; CSM pH 7.0, 30°C, 48 h
AD/pABC3 (Control) [3] = test: Agarose diffusion FLC chemosensitization assay; assay type: cell-based, Saccharomyces cerevisiae; settings: presence or absence of FLC at 1/4 MIC
[4] = tested on: AD/CDR1 (Wild type CaCdr1p; AD/CaCDR1B); test: Agarose diffusion FLC chemosensitization assay; assay type: cell-based, Saccharomyces cerevisiae; settings: for chemosensitization of cells overexpressing CaCdr1p to FLC: ~6 nmole/disk, FLC 40 μg ml^−1
[5] = tested on: S. cerevisiae AD/CaCDR1 variants; test: Spontaneous variants resistant to FLC chemosensitization; assay type: cell-based, Saccharomyces cerevisiae
[6] = tested on: AD/pABC3 or AD/CaCDR1 cells; test: Rhodamine 6G uptake in de-energised cells; assay type: cell-based, Saccharomyces cerevisiae; settings: concentrations <20 μM
In short: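 Host S. cerevisiae and Cdr1p-expressing cells were harvested at log phase, washed, and suspended in 50 mM HEPES-NaOH pH 7.0. They were de-energised with 5 mM 2-deoxyglucose (30 °C, 30 min), then given 15 μM R6G ± test peptide at OD600 1.0. Samples taken at time intervals were boiled 10 min in SDS/mercaptoethanol/Tris pH 6.8 lysis buffer. Released R6G was quantified fluorimetrically against a standard curve in lysis buffer.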

human red blood cells = test: Hemolysis; assay type: cell-based; settings: for lysis of red blood cells: ≤100 μM
C. albicans strain CIA4 = test: Agarose diffusion / checkerboard FLC chemosensitization; assay type: cell-based, Candida albicans; settings: FLC-susceptible strain CIA4; 7.5 nmole RC21
In short: (§1)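 Agarose diffusion on C. albicans clinical isolates. Base CSM-ura with FLC at the indicated concentration was solidified with 0.6% agarose. Cells were layered over it in CSM-ura overlay (0.4% agarose plus FLC). Crude, non-HPLC-purified test peptide (7.5 nmole) was dried on a paper disk at 37 °C for 1-2 h and placed on the overlay. Plates were incubated at 30 °C for 48 h, and inhibition-zone diameters were compared with and without FLC.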

[7] = tested on: C. albicans strain MML33 (deleted of both copies of CDR1); test: as above; assay type: cell-based, Candida albicans; settings: 7.5 nmole RC21
In short: as §1

[8] = molecular target: T2, CaCdr1p-mediated rhodamine 6G efflux in AD/CaCDR1 cells (Candida albicans, UniProt P43071); settings: 1.25 μM; S. cerevisiae strain overexpressing CaCdr1p; ref Holmes et al., 2008; cited from earlier work
CaCdr2p = settings: 1.25 μM; strain overexpressing CaCdr2p; ref Holmes et al., 2008; cited from earlier work
C. albicans MML611 = settings: 0.62 μM; FLC-resistant MML611; ref Holmes et al., 2008; cited from earlier work
C. albicans MML610 = settings: 0.62 μM; FLC-susceptible parental strain MML610; ref Holmes et al., 2008; cited from earlier work
[9] = molecular target: T2, CaCdr1p-mediated rhodamine 6G efflux in AD/CaCDR1 cells; test: Glucose-dependent rhodamine 6G efflux in whole cells; assay type: cell-based
[10] = tested on: human epithelial (HEp2) cells; test: Toxicity for cultured human epithelial cells; assay type: cell-based

T2 sequence (P43071 whole entry): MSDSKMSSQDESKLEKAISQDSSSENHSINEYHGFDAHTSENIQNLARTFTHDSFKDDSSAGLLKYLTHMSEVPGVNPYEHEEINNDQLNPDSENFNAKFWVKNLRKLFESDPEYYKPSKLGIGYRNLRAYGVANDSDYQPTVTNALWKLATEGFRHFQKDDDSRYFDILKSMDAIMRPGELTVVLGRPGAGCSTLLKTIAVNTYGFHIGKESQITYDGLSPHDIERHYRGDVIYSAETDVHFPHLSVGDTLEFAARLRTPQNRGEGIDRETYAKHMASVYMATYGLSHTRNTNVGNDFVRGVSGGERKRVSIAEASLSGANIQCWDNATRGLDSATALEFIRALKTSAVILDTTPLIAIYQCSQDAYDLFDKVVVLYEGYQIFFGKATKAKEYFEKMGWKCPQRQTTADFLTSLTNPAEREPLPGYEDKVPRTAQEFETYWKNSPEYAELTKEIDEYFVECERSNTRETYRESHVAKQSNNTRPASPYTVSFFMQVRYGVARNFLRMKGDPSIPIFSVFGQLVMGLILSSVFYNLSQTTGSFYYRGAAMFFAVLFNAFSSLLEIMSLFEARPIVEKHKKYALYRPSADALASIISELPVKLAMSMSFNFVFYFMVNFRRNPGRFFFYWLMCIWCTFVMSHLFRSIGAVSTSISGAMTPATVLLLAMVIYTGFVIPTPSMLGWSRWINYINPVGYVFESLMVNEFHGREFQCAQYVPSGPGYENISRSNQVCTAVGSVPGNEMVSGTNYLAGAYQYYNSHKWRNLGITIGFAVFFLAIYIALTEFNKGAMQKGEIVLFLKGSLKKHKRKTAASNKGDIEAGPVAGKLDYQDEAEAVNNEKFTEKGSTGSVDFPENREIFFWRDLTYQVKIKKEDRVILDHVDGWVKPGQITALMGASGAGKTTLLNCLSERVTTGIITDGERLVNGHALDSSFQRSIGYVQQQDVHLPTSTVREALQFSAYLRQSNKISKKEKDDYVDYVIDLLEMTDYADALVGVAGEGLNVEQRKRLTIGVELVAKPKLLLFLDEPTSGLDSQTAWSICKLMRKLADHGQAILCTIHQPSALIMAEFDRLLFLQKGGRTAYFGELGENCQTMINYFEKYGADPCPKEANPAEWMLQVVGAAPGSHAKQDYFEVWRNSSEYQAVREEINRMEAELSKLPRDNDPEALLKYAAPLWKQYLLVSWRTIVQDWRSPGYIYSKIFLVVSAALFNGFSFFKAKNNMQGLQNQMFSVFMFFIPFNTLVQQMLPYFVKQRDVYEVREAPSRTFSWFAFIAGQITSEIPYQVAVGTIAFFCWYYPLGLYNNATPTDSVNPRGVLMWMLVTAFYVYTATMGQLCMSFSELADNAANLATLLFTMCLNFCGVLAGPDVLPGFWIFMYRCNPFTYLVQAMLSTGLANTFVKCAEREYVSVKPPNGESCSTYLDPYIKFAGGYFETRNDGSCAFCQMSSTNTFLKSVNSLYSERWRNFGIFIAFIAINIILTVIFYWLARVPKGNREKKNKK
Cdr1p ATPase, sequence (P43071 whole entry): as above

## D-NH2-FFKWQRRR-CONH2 + Mtr (H-[dF][dF][dK][dW][dQ][dR][dR][dR]-NH2; also: + Mtr, position not given here) [RC21]
Cdr1p ATPase; IC50 = 20 → 1.3 μM
  increase in potency against CaCdr1p ATPase activity during deconvolution: 16 fold
Cdr1p ATPase; preincubation of membranes with ATP
  mode of inhibition of CaCdr1p ATPase: not a competitive inhibitor
Pma1p ATPase
  IC50: 5 µM
AD/pABC3 (Control) [1]
  MIC: >20 µM
[2]
  MIC: 20 µM
EL1/TM2 (CaCdr1p G547R)
  MIC: 20 µM
EL3 (CaCdr1p Q714K)
  MIC: 20 µM
EL4-1 (CaCdr1p Q1226K)
  MIC: 20 µM
EL4-2 (CaCdr1p Q1226R)
  MIC: 20 µM
EL6 (CaCdr1p Q1445R)
  MIC: 20 µM
TM5 (CaCdr1p V674F)
  MIC: 20 µM
AD/pABC3 (Control) [3]
  effect on growth of strain AD/pABC3: no effect
[4]; crude RC21 6 nmole/disk, FLC at 1/4 MIC
  inhibition of FLC resistance mediated by over-expression in S. cerevisiae of CaCdr1p: inhibited FLC resistance
[5]; variant C1, Q1226K, External loop 4
  Resistance to FLC chemosensitization: High
[5]; variant C2, G547R, TMD1, TMS2
  Resistance to FLC chemosensitization: High
[5]; variant E1, V674F, TMD1, TMS5
  Resistance to FLC chemosensitization: Moderate
[5]; variant E2, V674F, TMD1, TMS5
  Resistance to FLC chemosensitization: Moderate
[5]; variant F1, Q1226K, External loop 4
  Resistance to FLC chemosensitization: High
[5]; variant F2, Q1226K, External loop 4
  Resistance to FLC chemosensitization: High
[5]; variant F3, Q714K, External loop 3
  Resistance to FLC chemosensitization: High
[5]; variant HE2, Q1226R, External loop 4
  Resistance to FLC chemosensitization: High
[6]
  effect on the rate of uptake of R6G: no significant effect
Human red blood cells
  lysis of red blood cells: did not lyse; also recorded: did not hemolyse
C. albicans strain CIA4
  effect on FLC susceptibility: conferred increased FLC susceptibility
[7]
  effect on FLC susceptibility: minor effect
[8]
  inhibition of glucose-dependent R6G efflux: 90%
CaCdr2p
  effect on glucose-dependent R6G efflux: no effect
C. albicans MML611
  inhibition of glucose-dependent R6G efflux: 90%
C. albicans MML610
  inhibition of glucose-dependent R6G efflux: detectably inhibited

## D-NH2-FFKW(Mtr)QRRR-CONH2 [RC21v1]
[4]; agarose diffusion assays, amount not stated (partly data not shown)
  chemosensitization of CaCdr1p-dependent FLC resistance: ineffective
[4]; agarose diffusion
  chemosensitization of cells overexpressing CaCdr1p to FLC: inactive
[9]; effect independent of glucose, non-specific membrane permeabilization
  concentration required to obtain a significant effect on R6G efflux: At least 40 μM

## RC21v2: HPLC-purified RC21 derivative with a single Mtr group attached to one of its three C-terminal arginine residues (FFKWQRRR)
Pma1p ATPase
  IC50: 5 µM
[4]; ~5.5 nmol per disk, agarose diffusion
  chemosensitization of yeast over-expressing CaCdr1p to FLC: chemosensitized
[4]; agarose diffusion
  chemosensitization of cells overexpressing CaCdr1p to FLC: chemosensitized
[5]; variant R1, Q714K, External loop 3
  Resistance to FLC chemosensitization: High
[5]; variant R2, Q1445K, External loop 6
  Resistance to FLC chemosensitization: High
[5]; variant R3, Q1226K, External loop 4
  Resistance to FLC chemosensitization: High
[5]; variant R4, Q1226K, External loop 4
  Resistance to FLC chemosensitization: High
[9]; 1.25 μM, after 5 minutes of preincubation
  inhibition of glucose-dependent R6G efflux: fully inhibited
Human red blood cells
  lysis of red blood cells: did not lyse; also recorded: did not hemolyse
[10]; 100 μM (≤100 μM in Fig. 7 legend)
  effect on growth or viability of a human epithelial cell line: did not affect; also recorded: did not kill

## C[C@@H]1[C@H](O)[C@@H](C)/C=C/C=C/C=C/C=C/C=C/C=C/C=C/[C@H](O[C@@H]2O[C@H](C)[C@@H](O)[C@H](N)[C@@H]2O)C[C@@H]2O[C@](O)(C[C@@H](O)C[C@@H](O)[C@H](O)CC[C@@H](O)C[C@@H](O)CC(=O)O[C@H]1C)C[C@H](O)[C@H]2C(=O)O [Amphotericin B]
Human red blood cells; human
  concentration causing complete lysis of red blood cells: 3 µM
[10]; human
  concentration rendering human epithelial cells inviable: 15 µM
